Reference: ChEMBL document CHEMBL3352173, “Optimization of pyrrolamide topoisomerase II inhibitors toward identification of an antibacterial clinical candidate (AZD5099)” (J Med Chem, 2014)
pIC50: −log10 of the molar value. In brackets after ≈: the same amount, converted by molar mass.

Key:
[1] = Percentage unbound in human plasma; type: ADME, cell-free
Streptococcus pyogenes = assay: Antimicrobial activity against Streptococcus pyogenes by broth microdilution/CLSI method; type: functional
Escherichia coli [2] = assay: Antimicrobial activity against wild-type Escherichia coli Eco523 by broth microdilution/CLSI method; type: functional; settings: Escherichia coli, Eco523; read-out: MIC
Moraxella catarrhalis = assay: Antimicrobial activity against Moraxella catarrhalis by broth microdilution/CLSI method; type: functional; settings: Moraxella catarrhalis; read-out: MIC
Escherichia coli [3] = assay: Antimicrobial activity against Escherichia coli tolC- by broth microdilution/CLSI method; type: functional; settings: Escherichia coli; read-out: MIC
[4] = Clearance in rat at 10 mg/kg, iv; type: ADME, organism-based; set-up: dose 10 mg/kg, route intravenous; settings: in vivo
Haemophilus influenzae = assay: Antimicrobial activity against Haemophilus influenzae by broth microdilution/CLSI method; type: functional; settings: Haemophilus influenzae; read-out: MIC
Staphylococcus aureus [5] = assay: Antimicrobial activity against methicillin-sensitive Staphylococcus aureus by broth microdilution/CLSI method; type: functional; settings: Staphylococcus aureus; read-out: MIC
Streptococcus pneumoniae = assay: Antibacterial activity against Streptococcus pneumoniae by broth microdilution/CLSI method; type: functional; settings: Streptococcus pneumoniae; read-out: MIC
Staphylococcus aureus [6] = assay: Antimicrobial activity against methicillin, quinolone-resistant Staphylococcus aureus by broth microdilution/CLSI method; type: functional; settings: Staphylococcus aureus; read-out: MIC
DNA gyrase subunit B = DNA gyrase subunit B (Staphylococcus aureus, UniProt P0A0K8); assay: Inhibition of ATPase activity of Staphylococcus aureus GyrB
DNA gyrase subunit B, sequence (P0A0K8 whole entry): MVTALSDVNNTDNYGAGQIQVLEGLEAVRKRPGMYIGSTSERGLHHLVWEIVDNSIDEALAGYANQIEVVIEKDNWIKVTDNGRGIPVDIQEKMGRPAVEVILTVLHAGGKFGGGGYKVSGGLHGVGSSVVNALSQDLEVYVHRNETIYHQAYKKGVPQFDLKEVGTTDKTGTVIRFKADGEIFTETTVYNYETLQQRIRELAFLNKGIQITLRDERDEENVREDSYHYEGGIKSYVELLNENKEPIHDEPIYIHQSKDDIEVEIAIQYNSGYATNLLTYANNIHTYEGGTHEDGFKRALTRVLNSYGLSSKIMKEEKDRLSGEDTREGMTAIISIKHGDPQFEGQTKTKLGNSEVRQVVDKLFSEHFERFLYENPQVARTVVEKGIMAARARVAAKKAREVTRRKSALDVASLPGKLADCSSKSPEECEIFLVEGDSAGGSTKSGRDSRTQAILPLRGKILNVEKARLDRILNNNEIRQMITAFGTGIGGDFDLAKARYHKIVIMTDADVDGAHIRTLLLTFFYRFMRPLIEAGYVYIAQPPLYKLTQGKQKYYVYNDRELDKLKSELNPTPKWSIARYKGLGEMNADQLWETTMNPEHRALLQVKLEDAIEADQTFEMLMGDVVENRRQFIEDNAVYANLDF
Summary of the method: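 IC50 was determined against S. aureus GyrB in the routine screening assay. The enzyme concentration limits resolution below 10 nM.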

[7] = Ratio of MIC for methicillin, quinolone-resistant Staphylococcus aureus to fraction unbound in human plasma; type: ADME
[8] = Solubility of the compound; type: physicochemical
[9] = Octanol-phosphate buffer distribution coefficient, log D of the compound at pH 7.4 by shake flask method; type: physicochemical

SMILES	fraction unbound [1]	MIC (Streptococcus pyogenes) [µg/mL]	MIC (Escherichia coli [2]) [µg/mL]	MIC (Moraxella catarrhalis) [µg/mL]	MIC (Escherichia coli [3]) [µg/mL]	clearance [4] [mL/min/kg]	MIC (Haemophilus influenzae) [µg/mL]	MIC (Staphylococcus aureus [5]) [µg/mL]	MIC (Streptococcus pneumoniae) [µg/mL]	MIC (Staphylococcus aureus [6]) [µg/mL]	pIC50 (DNA gyrase subunit B)	Ratio [7]	solubility [8] [µM]	logD [9]
CO[C@H]1CN(c2nc(C(=O)NC[C@H](C)OC)c(C(=O)O)s2)CC[C@H]1NC(=O)c1[nH]c(C)c(Cl)c1Cl	0.027	< 0.008	> 8	< 0.008	0.5 (≈ 0.912 µM)	13	0.13 (≈ 0.237 µM)	0.031 (≈ 0.0565 µM)	0.016 (≈ 0.0292 µM)	0.031 (≈ 0.0565 µM)	> 8.00	1.1	–	–
CO[C@H]1CN(c2nc(C(=O)N(C)C)c(C(=O)O)s2)CC[C@H]1NC(=O)c1[nH]c(C)c(Cl)c1Cl (racemic)	0.13	–	> 8	2 (≈ 3.97 µM)	2 (≈ 3.97 µM)	–	8 (≈ 15.9 µM)	8 (≈ 15.9 µM)	4 (≈ 7.93 µM)	> 8	> 8.00	> 62	> 1000	-1
CO[C@H]1CN(c2nc(C(=O)NN3CCOCC3)c(C(=O)O)s2)CC[C@H]1NC(=O)c1[nH]c(C)c(Cl)c1Cl	0.071	0.25 (≈ 0.445 µM)	> 64	0.35 (≈ 0.623 µM)	1 (≈ 1.78 µM)	–	1.4 (≈ 2.49 µM)	2 (≈ 3.56 µM)	0.25 (≈ 0.445 µM)	4 (≈ 7.12 µM)	> 8.00	56	> 1000	-0.15
CO[C@H]1CN(c2nc(-c3cncnc3)c(C(=O)O)s2)CC[C@H]1NC(=O)c1[nH]c(C)c(Cl)c1Cl	0.011	0.4 (≈ 0.782 µM)	> 100	0.4 (≈ 0.782 µM)	0.8 (≈ 1.56 µM)	–	1.6 (≈ 3.13 µM)	3.2 (≈ 6.26 µM)	< 0.1	3.2 (≈ 6.26 µM)	> 8.00	290	260 (≈ 133 µg/mL)	0.35
CO[C@H]1CN(c2nc(-c3cn(C)cn3)c(C(=O)O)s2)CC[C@H]1NC(=O)c1[nH]c(C)c(Cl)c1Cl	0.019	< 0.06	16 (≈ 31.2 µM)	< 0.06	< 0.06	–	2 (≈ 3.9 µM)	0.13 (≈ 0.253 µM)	< 0.06	0.13 (≈ 0.253 µM)	> 8.00	6.8	3 (≈ 1.54 µg/mL)	2.5
CO[C@H]1CN(c2nc(C(=O)O)c(C)s2)CC[C@H]1NC(=O)c1[nH]c(C)c(Cl)c1Cl	0.007	0.063 (≈ 0.141 µM)	> 8	0.063 (≈ 0.141 µM)	0.25 (≈ 0.559 µM)	–	0.25 (≈ 0.559 µM)	0.13 (≈ 0.291 µM)	0.031 (≈ 0.0693 µM)	0.13 (≈ 0.291 µM)	> 8.00	19	> 1000	1.2
CO[C@H]1CN(c2nc(CO)c(C(=O)O)s2)CC[C@H]1NC(=O)c1[nH]c(C)c(Cl)c1Cl (racemic)	0.029	–	> 8	1 (≈ 2.16 µM)	1 (≈ 2.16 µM)	–	8 (≈ 17.3 µM)	> 8	2 (≈ 4.32 µM)	–	> 8.00	17	–	-0.27
CO[C@H]1CN(c2nc(-c3ncc[nH]3)c(C(=O)O)s2)CC[C@H]1NC(=O)c1[nH]c(C)c(Cl)c1Cl	< 0.01	0.08 (≈ 0.16 µM)	> 64	< 0.06	< 0.06	–	1 (≈ 2 µM)	0.63 (≈ 1.26 µM)	< 0.06	1 (≈ 2 µM)	> 8.00	100	< 1	> 2.5
CO[C@H]1CN(c2nc(-c3cncc(NCCN4CCN(C)CC4)n3)c(C(=O)O)s2)CC[C@H]1NC(=O)c1[nH]c(C)c(Cl)c1Cl	0.027	0.031 (≈ 0.0475 µM)	46 (≈ 70.5 µM)	–	0.51 (≈ 0.781 µM)	–	1 (≈ 1.53 µM)	0.25 (≈ 0.383 µM)	0.011 (≈ 0.0169 µM)	0.58 (≈ 0.889 µM)	8.92	21	36 (≈ 23.5 µg/mL)	2
CO[C@H]1CN(c2nc(-c3nccn3C)c(C(=O)O)s2)CC[C@H]1NC(=O)c1[nH]c(C)c(Cl)c1Cl	0.011	< 0.06	8 (≈ 15.6 µM)	< 0.06	< 0.06	–	0.25 (≈ 0.487 µM)	< 0.06	< 0.06	–	> 8.00	5.2	12 (≈ 6.16 µg/mL)	> 3
CO[C@H]1CN(c2nc(C(=O)NCCN3CCOCC3)c(C(=O)O)s2)CC[C@H]1NC(=O)c1[nH]c(C)c(Cl)c1Cl	0.054	0.031 (≈ 0.0526 µM)	> 8	0.031 (≈ 0.0526 µM)	0.25 (≈ 0.424 µM)	–	0.25 (≈ 0.424 µM)	0.25 (≈ 0.424 µM)	0.031 (≈ 0.0526 µM)	0.5 (≈ 0.848 µM)	> 8.00	9.2	> 1000	1
COCc1nc(N2CC[C@@H](NC(=O)c3[nH]c(C)c(Cl)c3Cl)[C@@H](OC)C2)sc1C(=O)O	0.034	–	> 8	0.063 (≈ 0.132 µM)	0.5 (≈ 1.05 µM)	–	0.35 (≈ 0.733 µM)	0.5 (≈ 1.05 µM)	0.12 (≈ 0.251 µM)	1 (≈ 2.09 µM)	> 8.00	29	> 1000	0.44
CO[C@H]1CN(c2nc(C(N)=O)c(C(=O)O)s2)CC[C@H]1NC(=O)c1[nH]c(C)c(Cl)c1Cl	0.043	0.039 (≈ 0.0819 µM)	> 8	0.02 (≈ 0.042 µM)	0.32 (≈ 0.672 µM)	–	0.16 (≈ 0.336 µM)	0.5 (≈ 1.05 µM)	0.039 (≈ 0.0819 µM)	0.5 (≈ 1.05 µM)	> 8.00	12	280 (≈ 133 µg/mL)	0.85
CO[C@H]1CN(c2nc(C(=O)O)c(C(N)=O)s2)CC[C@H]1NC(=O)c1[nH]c(C)c(Cl)c1Cl (racemic)	0.005	–	> 8	2 (≈ 4.2 µM)	1 (≈ 2.1 µM)	–	> 8	> 8	1 (≈ 2.1 µM)	–	> 8.00	160	–	-0.63
CNC(=O)c1sc(N2CC[C@@H](NC(=O)c3[nH]c(C)c(Cl)c3Cl)[C@@H](OC)C2)nc1C(=O)O	< 0.01	–	> 64	–	2 (≈ 4.08 µM)	–	–	–	> 32	2 (≈ 4.08 µM)	> 8.00	> 200	> 1000	–
CO[C@H]1CN(c2nc(-c3ccccn3)c(C(=O)O)s2)CC[C@H]1NC(=O)c1[nH]c(C)c(Cl)c1Cl	0.003	< 0.06	8 (≈ 15.7 µM)	< 0.06	0.13 (≈ 0.255 µM)	–	0.5 (≈ 0.98 µM)	< 0.06	< 0.06	–	> 8.01	< 21	< 1	> 2.5
CO[C@H]1CN(c2nc(C(=O)NCCN3CCCC3=O)c(C(=O)O)s2)CC[C@H]1NC(=O)c1[nH]c(C)c(Cl)c1Cl	0.076	< 0.06	64 (≈ 109 µM)	< 0.063	0.71 (≈ 1.21 µM)	–	0.5 (≈ 0.851 µM)	0.35 (≈ 0.596 µM)	< 0.06	1.4 (≈ 2.38 µM)	> 8.00	18	870 (≈ 511 µg/mL)	–
COc1ccnc(-c2nc(N3CC[C@@H](NC(=O)c4[nH]c(C)c(Cl)c4Cl)[C@@H](OC)C3)sc2C(=O)O)n1	0.036	< 0.06	16 (≈ 29.6 µM)	< 0.06	–	6.3	0.25 (≈ 0.462 µM)	< 0.06	< 0.06	–	> 8.00	1.75	–	–
CO[C@H]1CN(c2nc(C(=O)N3CCOCC3)c(C(=O)O)s2)CC[C@H]1NC(=O)c1[nH]c(C)c(Cl)c1Cl (racemic)	0.14	–	> 8	2 (≈ 3.66 µM)	4 (≈ 7.32 µM)	–	8 (≈ 14.6 µM)	8 (≈ 14.6 µM)	2 (≈ 3.66 µM)	> 8	> 8.00	> 57	200 (≈ 109 µg/mL)	-0.99
CO[C@H]1CN(c2nc(-c3nccs3)c(C(=O)O)s2)CC[C@H]1NC(=O)c1[nH]c(C)c(Cl)c1Cl	< 0.01	< 0.06	8 (≈ 15.5 µM)	< 0.06	0.13 (≈ 0.252 µM)	–	0.13 (≈ 0.252 µM)	< 0.06	< 0.06	–	> 8.01	< 6.3	16 (≈ 8.26 µg/mL)	3.6
CO[C@H]1CN(c2nc(-c3csc(N)n3)c(C(=O)O)s2)CC[C@H]1NC(=O)c1[nH]c(C)c(Cl)c1Cl	< 0.01	< 0.06	4 (≈ 7.53 µM)	< 0.06	< 0.06	–	0.5 (≈ 0.941 µM)	< 0.06	< 0.06	–	> 8.01	< 6.3	< 1	3
CO[C@H]1CN(c2nc(C(F)F)c(C(=O)O)s2)CC[C@H]1NC(=O)c1[nH]c(C)c(Cl)c1Cl	–	0.13 (≈ 0.269 µM)	> 8	0.063 (≈ 0.13 µM)	0.5 (≈ 1.03 µM)	70	1 (≈ 2.07 µM)	2 (≈ 4.14 µM)	0.063 (≈ 0.13 µM)	2 (≈ 4.14 µM)	> 8.00	–	690 (≈ 333 µg/mL)	0.52
